Each block holds one compound with its values, some of them ahead of it.
Assays:
FmlH (Escherichia coli) = test: Inhibition of C-terminal 6His-tagged biotinylated FmIH (Escherichia coli CFT073) expressed in Escherichia coli C600 cells incubated for 1 hr
[1] = AUMCextra in mouse at 3 mg/kg, iv by LC-MS/MS method; assay type: ADME, organism-based; conditions: in vivo
Procedure, shortened: (§1)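 Single dose in mice, given 3 mg/kg intravenously or 10 mg/kg orally. Plasma was followed over 8 h, and the mean plasma concentration-time profile was used. Oral bioavailability (%F) was calculated from the IV and PO exposures.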

[2] = AUCinfinity in mouse at 3 mg/kg, iv by LC-MS/MS method; assay type: ADME, organism-based; conditions: in vivo
Procedure, shortened: as §1

[3] = AUC(0 to infinity) in mouse at 10 mg/kg, po by LC-MS/MS method; assay type: ADME, organism-based; conditions: in vivo
Procedure, shortened: as §1

[4] = AUC(0 to last) in mouse at 10 mg/kg, po by LC-MS/MS method; assay type: ADME, organism-based; conditions: in vivo
Procedure, shortened: as §1

[5] = MRT(0 to last) in mouse at 10 mg/kg, po by LC-MS/MS method; assay type: ADME, organism-based; conditions: in vivo
Procedure, shortened: as §1

[6] = Volume of distribution at steady state in mouse at 3 mg/kg, iv by LC-MS/MS method; assay type: ADME, organism-based; conditions: in vivo, read-out: Vdss
Procedure, shortened: as §1

[7] = AUCextra in mouse at 10 mg/kg, po by LC-MS/MS method; assay type: ADME, organism-based; conditions: in vivo
Procedure, shortened: as §1

[8] = Tmax in mouse at 10 mg/kg, po by LC-MS/MS method; assay type: ADME, organism-based; conditions: in vivo
Procedure, shortened: as §1

[9] = Half-life in mouse at 3 mg/kg, iv by LC-MS/MS method; assay type: ADME, organism-based; conditions: in vivo
Procedure, shortened: as §1

[10] = Oral bioavailability in mouse at 10 mg/kg by LC-MS/MS method; assay type: ADME, organism-based; conditions: in vivo
Procedure, shortened: as §1

[11] = Initial plasma concentration in mouse at 3 mg/kg, iv by LC-MS/MS method; assay type: ADME, organism-based
Procedure, shortened: as §1

[12] = AUC(0 to last) in mouse at 3 mg/kg, iv by LC-MS/MS method; assay type: ADME, organism-based; conditions: in vivo
Procedure, shortened: as §1

[13] = AUMCextra in mouse at 10 mg/kg, po by LC-MS/MS method; assay type: ADME, organism-based; conditions: in vivo
Procedure, shortened: as §1

[14] = Cmax in mouse at 10 mg/kg, po by LC-MS/MS method; assay type: ADME, organism-based; conditions: in vivo
Procedure, shortened: as §1

[15] = Mean residence time(0 to infinity) in mouse at 3 mg/kg, iv by LC-MS/MS method; assay type: ADME, organism-based; conditions: in vivo
Procedure, shortened: as §1

[16] = Half life in mouse at 10 mg/kg, po by LC-MS/MS method; assay type: ADME, organism-based; conditions: in vivo
Procedure, shortened: as §1

[17] = Tlast in mouse at 3 mg/kg, iv by LC-MS/MS method; assay type: ADME, organism-based; conditions: in vivo
Procedure, shortened: as §1

[18] = MRT(0 to infinity) in mouse at 10 mg/kg, po by LC-MS/MS method; assay type: ADME, organism-based; conditions: in vivo
Procedure, shortened: as §1

[19] = Mean residence time(0 to last) in mouse at 3 mg/kg, iv by LC-MS/MS method; assay type: ADME, organism-based; conditions: in vivo
Procedure, shortened: as §1

[20] = Clearance in mouse at 3 mg/kg, iv by LC-MS/MS method; assay type: ADME, organism-based; conditions: in vivo
Procedure, shortened: as §1

[21] = AUCextra in mouse at 3 mg/kg, iv by LC-MS/MS method; assay type: ADME, organism-based; conditions: in vivo
Procedure, shortened: as §1

[22] = Tlast in mouse at 10 mg/kg, po by LC-MS/MS method; assay type: ADME, organism-based; conditions: in vivo
Procedure, shortened: as §1

[23] = Drug concentration in mouse urine at 2 mg/kg, po measured at 24 hrs by HPLC-MS/MS analysis; assay type: ADME, organism-based; conditions: read-out: Ct
Procedure, shortened: (§2)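 9-week-old C3H/HeN mice, n=5 per dose group, were dosed once by oral gavage. The compound was in 1% methyl cellulose, vortexed, sonicated 20 min, warmed at 50 °C for 10 min and vortexed again just before dosing. Mean urine concentration is reported.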

[24] = Drug concentration in mouse urine at 20 mg/kg, po measured at 24 hrs by HPLC-MS/MS analysis; assay type: ADME, organism-based; conditions: read-out: Ct
Procedure, shortened: as §2

Structure (SMILES): CC(=O)N[C@H]1[C@H](Oc2cccc(C(F)(F)F)c2-c2cccc(NS(C)(=O)=O)c2)O[C@H](CO)[C@H](O)[C@@H]1O
IC50 (FmlH (Escherichia coli)): 35 nM

Structure (SMILES): CC(=O)N[C@H]1[C@H](Oc2ccccc2-c2cccc(NS(C)(=O)=O)c2)O[C@H](CO)[C@H](O)[C@@H]1O
IC50 (FmlH (Escherichia coli)): 230 nM

Structure (SMILES): CS(=O)(=O)Nc1cccc(-c2ccccc2O[C@@H]2O[C@H](CO)[C@H](O)[C@H](O)[C@H]2O)c1
IC50 (FmlH (Escherichia coli)): 1600 nM

IC50 (FmlH (Escherichia coli)): > 50000 nM
Structure (SMILES): CS(=O)(=O)Nc1cccc(-c2ccccc2C[C@@H]2O[C@H](CO)[C@H](O)[C@H](O)[C@H]2[N+](=O)[O-])c1

Structure (SMILES): CC(=O)N[C@H]1[C@H](Oc2cccc(C(F)(F)F)c2-c2ccc(F)c(NS(C)(=O)=O)c2)O[C@H](CO)[C@H](O)[C@@H]1O
IC50 (FmlH (Escherichia coli)): 890 nM

Structure (SMILES): CC(=O)N[C@H]1[C@H](Oc2cccc(C(F)(F)F)c2-c2cc(F)cc(C#N)c2)O[C@H](CO)[C@H](O)[C@@H]1O
IC50 (FmlH (Escherichia coli)): 2000 nM

Structure (SMILES): CC(=O)N[C@H]1[C@H](Oc2cccc(C(F)(F)F)c2-c2cccc(F)c2)O[C@H](CO)[C@H](O)[C@@H]1O
IC50 (FmlH (Escherichia coli)): 480 nM

Structure (SMILES): CC(=O)N[C@H]1[C@H](Oc2cccc(C(F)(F)F)c2-c2cccc(F)c2F)O[C@H](CO)[C@H](O)[C@@H]1O
IC50 (FmlH (Escherichia coli)): 590 nM

Structure (SMILES): CC(=O)N[C@H]1[C@H](Oc2cccc(C(F)(F)F)c2-c2ccc(F)c(F)c2F)O[C@H](CO)[C@H](O)[C@@H]1O
IC50 (FmlH (Escherichia coli)): 700 nM

Structure (SMILES): CC(=O)N[C@H]1[C@H](Oc2cccc(C(F)(F)F)c2-c2cccc(C(=O)NS(C)(=O)=O)c2)O[C@H](CO)[C@H](O)[C@@H]1O
IC50 (FmlH (Escherichia coli)): 310 nM

Structure (SMILES): CS(=O)(=O)Nc1cccc(-c2ccccc2C[C@@H]2O[C@H](CO)[C@H](O)[C@H](O)[C@H]2O)c1
IC50 (FmlH (Escherichia coli)): 15000 nM

Structure (SMILES): CC(=O)N[C@@H]1[C@@H](O)[C@@H](O)[C@@H](CO)O[C@H]1C(=O)Nc1ccccc1-c1cccc(NS(C)(=O)=O)c1
IC50 (FmlH (Escherichia coli)): 6900 nM

Structure (SMILES): CC(=O)N[C@H]1[C@H](Oc2cccc(C(F)(F)F)c2-c2cc(F)cc(C(F)(F)F)c2)O[C@H](CO)[C@H](O)[C@@H]1O
IC50 (FmlH (Escherichia coli)): 9000 nM

Structure (SMILES): CC(=O)N[C@@H]1[C@@H](O)[C@@H](O)[C@@H](CO)O[C@H]1Cc1ccccc1-c1cccc(NS(C)(=O)=O)c1
IC50 (FmlH (Escherichia coli)): 15000 nM

Structure (SMILES): CC(=O)N[C@H]1[C@H](Oc2cccc(C(F)(F)F)c2-c2ccc(F)c(NS(=O)(=O)c3ccccc3)c2)O[C@H](CO)[C@H](O)[C@@H]1O
IC50 (FmlH (Escherichia coli)): 190 nM

Structure (SMILES): CC(=O)N[C@H]1[C@H](Oc2cccc(C(F)(F)F)c2-c2ccc3ccn(S(C)(=O)=O)c3c2)O[C@H](CO)[C@H](O)[C@@H]1O
IC50 (FmlH (Escherichia coli)): 600 nM

Structure (SMILES): CC(=O)N[C@H]1[C@H](Oc2cccc(C(F)(F)F)c2-c2cc(F)cc(F)c2)O[C@H](CO)[C@H](O)[C@@H]1O
IC50 (FmlH (Escherichia coli)): 6000 nM

Structure (SMILES): CC(=O)N[C@H]1[C@H](Oc2cccc(C(F)(F)F)c2-c2cc(C#N)cc(C(F)(F)F)c2)O[C@H](CO)[C@H](O)[C@@H]1O
IC50 (FmlH (Escherichia coli)): 6000 nM

Structure (SMILES): CC(=O)N[C@H]1[C@H](Oc2cccc(C(F)(F)F)c2-c2ccc(F)cc2F)O[C@H](CO)[C@H](O)[C@@H]1O
IC50 (FmlH (Escherichia coli)): 320 nM

Structure (SMILES): CC(=O)N[C@H]1[C@H](Oc2cccc(C(F)(F)F)c2-c2cccc(CC#N)c2)O[C@H](CO)[C@H](O)[C@@H]1O
IC50 (FmlH (Escherichia coli)): 800 nM

Structure (SMILES): CC(=O)N[C@H]1[C@H](Oc2cccc(C(F)(F)F)c2-c2ccc(F)c(F)c2)O[C@H](CO)[C@H](O)[C@@H]1O
AUMC [1]: 7.31%
AUC(0-inf) [2]: 1810 ng·h/mL
AUC(0-inf) [3]: 1860 ng·h/mL
AUC(0-t) [4]: 1830 ng·h/mL
MRT last [5]: 3.53 h
Vd [6]: 2.39 L/kg
%AUCextra [7]: 1.64%
Tmax [8]: 2.64 h
half-life [9]: 1.26 h
bioavailability [10]: 30.7%
IC50 (FmlH (Escherichia coli)): 240 nM
C0 [11]: 3190 ng/mL
AUC(0-t) [12]: 1790 ng·h/mL
AUMC [13]: 5.96%
Cmax [14]: 472 ng/mL
MRT inf [15]: 1.43 h
half-life [16]: 1.8 h
Tlast [17]: 8 h
MRT inf [18]: 3.67 h
MRT last [19]: 1.34 h
clearance [20]: 28 mL/min/kg
%AUCextra [21]: 1.07%

Structure (SMILES): CC(=O)N[C@H]1[C@H](Oc2cccc(C(F)(F)F)c2-c2cccc(CS(C)(=O)=O)c2)O[C@H](CO)[C@H](O)[C@@H]1O
IC50 (FmlH (Escherichia coli)): 450 nM

Structure (SMILES): CS(=O)(=O)Nc1cccc(-c2ccccc2C[C@@H]2O[C@H](CO)[C@H](O)[C@H](O)[C@H]2F)c1
IC50 (FmlH (Escherichia coli)): 7300 nM

Structure (SMILES): CC(=O)N[C@H]1[C@H](Oc2cccc(C(F)(F)F)c2-c2cccc(N(C)S(=O)(=O)O)c2)O[C@H](CO)[C@H](O)[C@@H]1O
IC50 (FmlH (Escherichia coli)): 2000 nM

Structure (SMILES): CC(=O)N[C@H]1[C@H](Oc2cccc(C(F)(F)F)c2-c2ccccc2F)O[C@H](CO)[C@H](O)[C@@H]1O
IC50 (FmlH (Escherichia coli)): 710 nM

Structure (SMILES): COc1cc(F)cc(-c2c(O[C@@H]3O[C@H](CO)[C@H](O)[C@H](O)[C@H]3NC(C)=O)cccc2C(F)(F)F)c1
IC50 (FmlH (Escherichia coli)): 6000 nM

Structure (SMILES): CC(=O)N[C@H]1[C@H](Oc2cccc(C(F)(F)F)c2-c2ccc(F)cc2)O[C@H](CO)[C@H](O)[C@@H]1O
AUMC [1]: 10.8%
AUC(0-inf) [2]: 3740 ng·h/mL
AUC(0-inf) [3]: 6560 ng·h/mL
AUC(0-t) [4]: 6070 ng·h/mL
Tlast [22]: 8 h
MRT last [5]: 3.18 h
Vd [6]: 1.42 L/kg
%AUCextra [7]: 7.55%
Tmax [8]: 2 h
half-life [9]: 1.47 h
bioavailability [10]: 52.7%
IC50 (FmlH (Escherichia coli)): 190 nM
C0 [11]: 4430 ng/mL
concentration at 24 h [23]: 15.8 ng/mL
AUC(0-t) [12]: 3660 ng·h/mL
AUMC [13]: 21.6%
Cmax [14]: 1480 ng/mL
MRT inf [15]: 1.75 h
half-life [16]: 1.92 h
concentration at 24 h [24]: 66.3 ng/mL
Tlast [17]: 8 h
MRT inf [18]: 3.75 h
MRT last [19]: 1.59 h
clearance [20]: 13.6 mL/min/kg
%AUCextra [21]: 1.9%

Structure (SMILES): COc1cc(-c2c(O[C@@H]3O[C@H](CO)[C@H](O)[C@H](O)[C@H]3NC(C)=O)cccc2C(F)(F)F)cc(C(F)(F)F)c1
IC50 (FmlH (Escherichia coli)): 18000 nM

Source: ChEMBL document CHEMBL5528045, “Discovery of Orally Bioavailable FmlH Lectin Antagonists as Treatment for Urinary Tract Infections” (J Med Chem, 2024)
